The source of these data is paper PMC4604364 (Antimicrobial Agents and Chemotherapy, 2015).

The structures appear in SMILES notation. Values after ≈ are worked out from the molar mass of the structure shown. Some results are limits rather than exact numbers.

Series [1] has as its system S. aureus RN450 (wild type, tetracycline susceptible). In words: Microdilution MIC, S. aureus wild type. The note with it: Staphylococcus aureus, read-out: MIC, S. aureus wild type. In kind it is cell-based. Background: Dilution methods test growth across graded concentrations, often in twofold steps.
Series [2] concerns S. aureus MRSA 5 (MRSA, ribosome protection, Tet M). Description: Microdilution MIC, S. aureus Tet M. In kind it is cell-based. The note with it: Staphylococcus aureus, read-out: MIC, S. aureus Tet M.
For series [3], the system named is S. aureus RN4250 (tetracycline efflux, Tet K). In words: Microdilution MIC, S. aureus Tet K. In kind it is cell-based. The following applies: Staphylococcus aureus, read-out: MIC, S. aureus Tet K.
The subject of series [4] is E. faecalis JH2-2 (wild type, tetracycline susceptible). In words: Microdilution MIC, E. faecalis wild type. It counts as cell-based. The following applies: Enterococcus faecalis, read-out: MIC, E. faecalis wild type.
Series [5] has as its system E. faecalis JH2-2(pAM211) (ribosome protection, Tet M). Description: Microdilution MIC, E. faecalis Tet M. It counts as cell-based. The note with it: Enterococcus faecalis, read-out: MIC, E. faecalis Tet M.
For series [6], the system named is E. faecalis JH2-2(pMV158) (tetracycline efflux, Tet L). Description: Microdilution MIC, E. faecalis Tet L. It counts as cell-based. The following applies: Enterococcus faecalis, read-out: MIC, E. faecalis Tet L.
The test system of series [7] is E. faecium 494 (Tet M plus Tet L). Description: Microdilution MIC, E. faecium Tet M + L. It counts as cell-based. The note with it: Enterococcus faecium, read-out: MIC, E. faecium Tet M + L.
Series [8] has as its system S. pneumoniae 157E (wild type, tetracycline susceptible). In words: Microdilution MIC, S. pneumoniae wild type. It counts as cell-based. The following applies: Streptococcus pneumoniae, read-out: MIC, S. pneumoniae wild type.
Series [9] has as its system S. pneumoniae ATCC 700905 (ribosome protection, Tet M). In words: Microdilution MIC, S. pneumoniae Tet M. The note with it: Streptococcus pneumoniae, ATCC700905, read-out: MIC, S. pneumoniae Tet M. It counts as cell-based.
In series [10] the test system is S. aureus MRSA 5 (Tet M). Description: Serum MIC, S. aureus MRSA 5. In kind it is cell-based. The following applies: Staphylococcus aureus, read-out: S. aureus MRSA 5 (Tet M) serum MIC, None.
Series [11] in a line: Pharmacokinetics in nonhuman primates. In kind it is in vivo, Cynomolgus monkeys. The following applies: for AUC / Cmax / Tmax / half-life / bioavailability: cynomolgus monkey, plasma. Summed up: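 Cynomolgus monkeys were dosed intravenously (infusion ending at 0.25 h) or orally. Plasma was sampled predose and at 0.25, 0.5, 1, 3, 5, 7, 16 and 24 h. Protein was precipitated with acetonitrile containing 0.1% formic acid, then centrifuged. The supernatant was dried, reconstituted in methanol-water (1:1) and quantified by LC-MS/MS. PK parameters came from noncompartmental analysis.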

For series [12], the system named is S. aureus MRSA 5 (Tet M). Description: S. aureus MRSA 5 thigh wound infection model in mice. The following applies: 24 h after single subcutaneous injection of 20 mg/kg. In kind it is in vivo.
In series [13] the test system is Gram-positive screening panel organisms (S. aureus, Enterococcus spp., S. pneumoniae). In words: MIC ranges over the Gram-positive screening panel. In kind it is cell-based. The note with it: read-out: MIC range against resistant organisms.

The term MIC denotes the lowest concentration that inhibits growth of the organism. Regarding `CN(C)[C@@H]1C(O)=C(C(N)=O)C(=O)[C@@]2(O)C(O)=C3C(=O)c4c(O)cccc4[C@@](C)(O)[C@H]3C[C@@H]12` [Tetracycline, tetracycline], the MIC in [1] is below 0.06 µg/mL; in series [2] it was 32 µg/mL (≈ 72 µM); in series [3] it was above 64 µg/mL; in series [4], 0.25 µg/mL (≈ 0.563 µM); in series [5] it was above 64 µg/mL; in series [6], 64 µg/mL (≈ 144 µM). Further, the MIC in [7] was above 64 µg/mL; in [8], below 0.06 µg/mL; in series [9], 32 µg/mL (≈ 72 µM).
In general, AUC refers to concentration integrated over time. The low end stands for low exposure, the high end for high exposure. What is called Cmax is the peak of the concentration-time curve. In general, Tmax refers to the time from dosing to the highest level. The term half-life denotes the time needed for the level to fall by half in the phase considered. A low value points to fast loss. Usually bioavailability stands for the share of a dose that reaches the circulation, judged against a reference dose that is usually intravenous. Read a low bioavailability as poor availability. Take `CN(C)c1cc(NC(=O)CNC(C)(C)C)c(O)c2c1C[C@H]1C[C@H]3[C@H](N(C)C)C(O)=C(C(N)=O)C(=O)[C@@]3(O)C(O)=C1C2=O` [Tigecycline, tigecycline]: the MIC in series [1] is 0.25 µg/mL (≈ 0.427 µM); in series [2], 0.25 µg/mL (≈ 0.427 µM); in series [3] it was 0.5 µg/mL (≈ 0.854 µM); in [4] it was 0.5 µg/mL (≈ 0.854 µM); in [5], 0.5 µg/mL (≈ 0.854 µM); in series [6], 0.5 µg/mL (≈ 0.854 µM). The MIC in series [7] is 0.5 µg/mL; in series [8], below 0.06 µg/mL; in series [9], below 0.06 µg/mL; in series [10], 0.25 µg/mL (≈ 0.427 µM). Also, the AUC stood at 16300 ng·h/mL in series [11] (iv, 5 mg/kg) and 500 ng·h/mL in [11] (po, 5 mg/kg). Moreover, the Cmax was 23200 ng/mL in series [11] (iv, 5 mg/kg) and 40 ng/mL in [11] (po, 5 mg/kg). The Tmax in series [11] (iv, 5 mg/kg) stood at 0.2 h; in [11] (po, 5 mg/kg) it was 4 h. Besides, the half-life in [11] (iv, 5 mg/kg) is 10.9 h; in [11] (po, 5 mg/kg), 3.4 h. The compound also showed a bioavailability in series [11] (po, 5 mg/kg) of 3.1%.
Consider `CN(C)c1ccc(O)c2c1C[C@H]1C[C@H]3[C@H](N(C)C)C(O)=C(C(N)=O)C(=O)[C@@]3(O)C(O)=C1C2=O` [Minocycline, minocycline], for which the MIC was 0.25 µg/mL (≈ 0.546 µM) in [1]; 2 µg/mL (≈ 4.37 µM) in series [2]; 0.5 µg/mL (≈ 1.09 µM) in series [3]; 0.5 µg/mL (≈ 1.09 µM) in series [4]; 16 µg/mL (≈ 35 µM) in [5]; 0.5 µg/mL (≈ 1.09 µM) in series [6]. Besides, the MIC is 16 µg/mL in series [7], below 0.06 µg/mL in series [8], 8 µg/mL (≈ 17.5 µM) in [9] and 2 µg/mL (≈ 4.37 µM) in [10]. Moreover, in [12], the “reduction of colony count relative to untreated control animals” value amounted to 0.98 log10. In addition, the AUC turned out to be 27600 ng·h/mL in [11] (iv, 5 mg/kg) and 22100 ng·h/mL in series [11] (po, 5 mg/kg). In addition, the Cmax in [11] (iv, 5 mg/kg) stood at 14800 ng/mL; in [11] (po, 5 mg/kg) it was 2200 ng/mL. In addition, the Tmax in series [11] (iv, 5 mg/kg) came out at 0.1 h; in [11] (po, 5 mg/kg) it was 3 h. The half-life in series [11] (iv, 5 mg/kg) is 10.4 h; in series [11] (po, 5 mg/kg) it was 7 h. This compound also returned a bioavailability in series [11] (po, 5 mg/kg) of 80%.
For the compound `CN[C@H](CC(C)C)C(=O)N[C@H]1C(=O)N[C@@H](CC(N)=O)C(=O)N[C@H]2C(=O)N[C@H]3C(=O)N[C@H](C(=O)N[C@H](C(=O)O)c4cc(O)cc(O)c4-c4cc3ccc4O)[C@H](O)c3ccc(c(Cl)c3)Oc3cc2cc(c3O[C@@H]2O[C@H](CO)[C@@H](O)[C@H](O)[C@H]2O[C@H]2C[C@](C)(N)[C@H](O)[C@H](C)O2)Oc2ccc(cc2Cl)[C@H]1O` [Vancomycin], the MIC is 0.5 µg/mL (≈ 0.345 µM) in [1]; 0.5 µg/mL (≈ 0.345 µM) in series [2]; 0.25 µg/mL (≈ 0.173 µM) in series [3]; 1 µg/mL (≈ 0.69 µM) in series [4]; 1 µg/mL (≈ 0.69 µM) in [5]; 1 µg/mL (≈ 0.69 µM) in series [6]. The MIC was above 64 µg/mL in series [7], 0.25 µg/mL (≈ 0.173 µM) in series [8], 0.25 µg/mL (≈ 0.173 µM) in [9] and 0.5 µg/mL (≈ 0.345 µM) in series [10].
As to `CN(C)c1cc(CNCC(C)(C)C)c(O)c2c1C[C@H]1C[C@H]3[C@H](N(C)C)C(O)=C(C(N)=O)C(=O)[C@@]3(O)C(O)=C1C2=O` [Compound 27, 9-neopentylaminomethylminocycline], the MIC is 0.25 µg/mL (≈ 0.449 µM) in [1]; 0.25 µg/mL (≈ 0.449 µM) in series [2]; 0.25 µg/mL (≈ 0.449 µM) in series [3]; 0.25 µg/mL (≈ 0.449 µM) in series [4]; 0.5 µg/mL (≈ 0.898 µM) in [5]; 0.5 µg/mL (≈ 0.898 µM) in [6]. Moreover, the MIC is 0.5 µg/mL in series [7]; below 0.06 µg/mL in series [8]; below 0.06 µg/mL in [9]; 0.25 µg/mL (≈ 0.449 µM) in series [10]; 0.06 to 0.5 µg/mL (≈ 0.108 to 0.898 µM) in [13]. In addition, the “reduction of colony count relative to untreated control animals” value in series [12] lay in the range of 2.49 to 3.11 log10. For the same compound, the “tolerability after intravenous infusion” value in series [11] (Cynomolgus monkeys) is given as “well tolerated”. Besides, the AUC came to 9000 ng·h/mL in series [11] (iv, 2.6 mg/kg) and 5300 ng·h/mL in series [11] (po, 5 mg/kg). The Cmax in series [11] (iv, 2.6 mg/kg) was 1880 ng/mL; in series [11] (po, 5 mg/kg) it was 410 ng/mL. For the same compound, the Tmax in [11] (iv, 2.6 mg/kg) was determined as 0.2 h; in series [11] (po, 5 mg/kg), 2.3 h. For the same compound, the half-life is 14.4 h in series [11] (iv, 2.6 mg/kg) and 11.1 h in series [11] (po, 5 mg/kg). Also, the bioavailability in [11] (po, 5 mg/kg) turned out to be 31%. Also, in series [11] (oral administration, monkeys), the “oral plasma exposure relative to tigecycline” value stood at 10 fold.
